Reference: paper PMC3108854 (Molecular and biochemical parasitology, 2010)

Key:
[1] = biological target: T1, Pf N-Myristoyl Transferase (Plasmodium falciparum, UniProt Q8ILW6); assay: N-myristoyltransferase biochemical assay; details: read-out: NMT IC50, positive control
T1 sequence (Q8ILW6 1-410): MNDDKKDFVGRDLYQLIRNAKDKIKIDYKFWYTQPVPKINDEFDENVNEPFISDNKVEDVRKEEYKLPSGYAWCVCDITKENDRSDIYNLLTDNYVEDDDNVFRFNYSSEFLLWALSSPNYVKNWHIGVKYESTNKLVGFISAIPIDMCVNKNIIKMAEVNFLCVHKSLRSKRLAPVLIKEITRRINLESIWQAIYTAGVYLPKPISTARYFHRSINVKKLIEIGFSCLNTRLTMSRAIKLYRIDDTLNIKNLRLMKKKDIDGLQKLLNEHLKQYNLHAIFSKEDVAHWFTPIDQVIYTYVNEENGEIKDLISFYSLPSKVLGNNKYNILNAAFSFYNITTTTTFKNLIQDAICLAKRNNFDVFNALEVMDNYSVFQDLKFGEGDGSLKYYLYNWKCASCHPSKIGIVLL

Pf dUTPase = biological target: T2, Pf dUTPase (Plasmodium falciparum, UniProt Q8II92); assay: dUTPase biochemical assay
T2 sequence (Q8II92 1-173): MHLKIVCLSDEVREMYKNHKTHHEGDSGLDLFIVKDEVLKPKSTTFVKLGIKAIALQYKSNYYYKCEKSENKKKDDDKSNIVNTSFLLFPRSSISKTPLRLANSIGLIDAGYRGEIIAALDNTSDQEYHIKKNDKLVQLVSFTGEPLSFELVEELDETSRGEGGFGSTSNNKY

[2] = biological target: Pf Adenylosuccinate Synthase (Plasmodium falciparum, UniProt Q9U8D3); assay: adenylosuccinate synthetase biochemical assay
P. falciparum strain 3d7 = assay: erythrocyte-based P. falciparum strain 3d7 infection; format: cell-based; details: Plasmodium falciparum, 3D7, read-out: EC50 against P. falciparum in vitro
Outline: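 P. falciparum was grown in erythrocytes. The primary screen used 1.25 μM, and ≥50% growth inhibition counted as a hit. Hits were retested in 8-point dose-response curves for EC₅₀ against sulfadoxine-resistant 3D7 and multidrug-resistant W2. Compounds with CC₅₀/EC₅₀ <5 (Huh7 cells) or that quenched fluorescence were excluded.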

Chain of Pf Adenylosuccinate Synthase (Q9U8D3 whole entry): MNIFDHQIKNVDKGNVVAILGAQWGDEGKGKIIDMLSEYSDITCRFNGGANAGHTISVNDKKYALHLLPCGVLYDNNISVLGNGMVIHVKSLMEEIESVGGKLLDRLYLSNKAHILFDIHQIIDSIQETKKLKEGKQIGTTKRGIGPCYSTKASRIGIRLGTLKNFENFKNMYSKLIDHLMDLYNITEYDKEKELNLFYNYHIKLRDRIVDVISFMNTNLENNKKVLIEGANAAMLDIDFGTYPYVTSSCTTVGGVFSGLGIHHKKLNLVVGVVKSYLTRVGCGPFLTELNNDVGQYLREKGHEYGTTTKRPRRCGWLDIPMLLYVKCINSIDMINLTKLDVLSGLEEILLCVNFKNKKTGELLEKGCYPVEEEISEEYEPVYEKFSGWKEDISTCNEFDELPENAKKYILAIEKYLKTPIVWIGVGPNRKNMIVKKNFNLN

`O=C(O)C1=CC(=C(c2ccc(O)c(C(=O)O)c2)c2ccc(O)c(C(=O)O)c2)C=CC1=O` [aurintricarboxylate] showed an IC50 [1] of ~3000 nM.

`O=c1ccn([C@H]2C[C@H](O)[C@@H](COC(c3ccccc3)(c3ccccc3)c3ccccc3)O2)c(=O)[nH]1` [2′-deoxy-5′-O-(triphenylmethyl)uridine] was tested, and the IC50 (Pf dUTPase) was 2400 nM.

`O=CN(O)CC(=O)O` [Hadacidin] gave an IC50 [2] of 62 µM.

`O=P(O)(O)C(O)(Cc1ccccc1)P(=O)(O)O` [(1-hydroxy-2-phenylethylidene)bis-phosphonic acid] showed an EC50 (P. falciparum strain 3d7) of ~7.05 µM.
